Data set [1] deals with Rattus norvegicus. The data set is described as follows: Diuretic activity in Wistar rat at 0.1 mg/kg, po via gavage measured after 4 hrs. Format: functional, organism-based. An outline of the steps: (§1)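 Male Wistar rats (250-300 g, n = 6) dosed orally at 5 mL/kg. Vehicles: DMAC 5%/NaOH/saline, or NMP 10%/PEG-400 20%/saline pH 12.0. Rats were then kept singly in metabolic cages without food or water for 4 h. Urine volume, Na+ and K+ were measured with a biochemistry analyser.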

In data set [2] the test system is Rattus norvegicus. The experiment in a line: Natriuretic activity in Wistar rat at 0.1 mg/kg, po via gavage measured after 4 hrs. It counts as functional, organism-based. The method in brief:
as §1

The target in data set [3] is T1, Adenosine receptor A2b (Homo sapiens) (UniProt P29275).
T1 sequence (whole entry): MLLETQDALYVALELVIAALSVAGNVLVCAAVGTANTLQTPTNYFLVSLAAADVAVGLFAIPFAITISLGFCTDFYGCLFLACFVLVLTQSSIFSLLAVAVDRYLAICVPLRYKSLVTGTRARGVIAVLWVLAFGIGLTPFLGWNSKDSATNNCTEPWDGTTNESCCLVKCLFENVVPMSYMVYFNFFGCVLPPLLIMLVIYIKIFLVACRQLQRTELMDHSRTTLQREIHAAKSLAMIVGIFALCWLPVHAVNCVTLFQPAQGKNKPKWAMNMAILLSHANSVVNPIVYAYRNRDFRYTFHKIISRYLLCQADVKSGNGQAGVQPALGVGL
The experiment in a line: Displacement of [3H]MRS-1754 from human adenosine A2B receptor expressed in HEK293 cell membranes at 1 uM after 90 mins relative to control. An outline of the steps: (§2)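 Membranes from HEK-293 cells stably transfected with human receptor, pre-treated with adenosine deaminase. Radioligands: 1 nM [3H]DPCPX (A1), 1 nM [3H]ZM241385 (A2A), 1.6 nM [3H]MRS-1754 (A2B), 2 nM [3H]HEMADO (A3). Buffers: Tris pH 7.4 (A1, A2A, A3) or pH 6.5 (A2B), with ADA. Incubated 90 min at room temperature, then filtered. Nonspecific binding defined with 100 µM NECA. Ki from 8 concentrations run in triplicate.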

A short description of data set [4]: Drug metabolism assessed as hydroxylation at C-8 cyclopentyl by metabolic soft spot analysis. It counts as physicochemical.
A short description of data set [5]: Thermodynamic solubility of the compound in pH 4 solution. The conditions noted are these: read-out: Therm_solubility. It counts as physicochemical.
Data set [6] is described as follows: Thermodynamic solubility of the compound in pH 2 solution. The conditions noted are these: read-out: Therm_solubility. Format: physicochemical.
Data set [7] in a line: Clearance in Wistar rat at 3 mg/kg, iv by LC-Ms/MS analysis. The note with it: in vivo. Format: ADME, organism-based. An outline of the steps: (§3)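 Male Wistar rats (230 ± 15 g), fasted overnight with water available. IV dose of 3 mg/kg given by tail vein as a solution (0.6 mg/mL, 5 mL/kg). PO dose of 5 mg/kg given by gavage as a suspension. Blood was collected into K2EDTA at 0.008 (IV only) to 24 h and plasma was spun off. Samples were precipitated with acetonitrile and run on LC/MS/MS. Parameters came from non-compartmental analysis of individual animals, mean of n = 4.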

Data set [8] concerns the target T2, Adenosine receptor A1 (Homo sapiens, UniProt P30542).
T2 sequence (P30542 whole entry): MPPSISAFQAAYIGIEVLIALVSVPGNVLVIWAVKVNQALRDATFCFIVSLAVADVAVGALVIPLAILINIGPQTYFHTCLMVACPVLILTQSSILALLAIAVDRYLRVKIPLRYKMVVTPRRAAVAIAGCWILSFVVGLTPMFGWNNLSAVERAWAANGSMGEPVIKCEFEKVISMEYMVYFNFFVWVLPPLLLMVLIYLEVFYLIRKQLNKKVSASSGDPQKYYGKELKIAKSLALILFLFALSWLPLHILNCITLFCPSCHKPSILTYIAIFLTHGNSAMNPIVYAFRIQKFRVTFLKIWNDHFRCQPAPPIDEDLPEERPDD
The experiment in a line: Displacement of [3H]DPCPX from human adenosine A1 receptor expressed in HEK293 cell membranes after 90 mins.

The nature of data set [9]: Protein binding in rat plasma at 5 uM. It counts as ADME, cell-free. The conditions noted are these: read-out: PPB (converted).
Data set [10] can be described thus: Metabolic stability in rat liver microsomes assessed as parent compound remaining measured after 30 mins in presence of NADPH. Format: ADME, microsome. The conditions noted are these: read-out: Stability.
A short description of data set [11]: Metabolic stability in human liver microsomes assessed as parent compound remaining measured after 30 mins in presence of NADPH. The note with it: read-out: Stability. Format: ADME, microsome.
For data set [12], the target named is T3, Adenosine receptor A3 (Homo sapiens) (UniProt P0DMS8).
T3 sequence (whole entry): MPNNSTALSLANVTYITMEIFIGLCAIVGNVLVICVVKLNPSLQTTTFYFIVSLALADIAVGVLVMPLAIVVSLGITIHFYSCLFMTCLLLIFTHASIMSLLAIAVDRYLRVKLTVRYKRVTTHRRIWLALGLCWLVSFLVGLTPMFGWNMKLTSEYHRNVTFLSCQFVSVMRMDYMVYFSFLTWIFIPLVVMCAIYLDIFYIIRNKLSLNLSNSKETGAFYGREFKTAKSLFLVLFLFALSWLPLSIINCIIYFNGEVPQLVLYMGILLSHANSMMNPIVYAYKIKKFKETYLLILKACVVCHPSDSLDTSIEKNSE
The experiment in a line: Displacement of [3H]HEMADO from human adenosine A3 receptor expressed in HEK293 cell membranes at 1 uM after 90 mins relative to control. The method in brief: as §2

The next data set has as its target CYP2C19 (Homo sapiens, UniProt P33261). The data set is described as follows: Inhibition of CYP2C19 (unknown origin) at 5 uM relative to control. Format: ADME.
The test system of data set [13] is Liver. The data set is described as follows: Metabolic stability in human liver microsomes assessed as metabolic rate measured after 30 mins in presence of NADPH. It counts as ADME, microsome. The conditions noted are these: 0.5 h.
Data set [14] is described as follows: Thermodynamic solubility of the compound in pH 7.4 solution. Format: physicochemical. The conditions noted are these: read-out: Therm_solubility.
The target in data set [15] is T1, Adenosine receptor A2b (Homo sapiens). The experiment in a line: Antagonist activity at human adenosine A2B receptor expressed in HEK293 cells assessed as reduction in NECA-induced increase in cAMP level at 1 uM preincubated for 15 mins followed by NECA addition measured after 15 mins by HTRF assay relative to control. Format: functional, cell-based. The method in brief:
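Overnight HEK-A1 or HEK-A2B cultures were treated with 1 U/mL ADA for 90 min at 37°C. Compound was added for 15 min, then agonist for 15 min (1 nM CPA for A1; 70 nM NECA for A2B) at room temperature in incomplete DMEM with ADA. Rolipram (20 µM) was included for A1 only. cAMP was read by HTRF.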

Data set [16] concerns the target T2, Adenosine receptor A1. The data set is described as follows: Antagonist activity at human adenosine A1 receptor expressed in HEK293 cells assessed as reduction in CPA-mediated inhibition of forskolin-stimulated cAMP level preincubated for 15 mins followed by CPA treatment for 15 mins and subsequent addition of forskolin measured after 30 mins by HTRF assay. Format: functional, cell-based.

The next data set deals with T4, CYP1A2 (Homo sapiens, UniProt P05177).
T4 sequence (P05177 whole entry): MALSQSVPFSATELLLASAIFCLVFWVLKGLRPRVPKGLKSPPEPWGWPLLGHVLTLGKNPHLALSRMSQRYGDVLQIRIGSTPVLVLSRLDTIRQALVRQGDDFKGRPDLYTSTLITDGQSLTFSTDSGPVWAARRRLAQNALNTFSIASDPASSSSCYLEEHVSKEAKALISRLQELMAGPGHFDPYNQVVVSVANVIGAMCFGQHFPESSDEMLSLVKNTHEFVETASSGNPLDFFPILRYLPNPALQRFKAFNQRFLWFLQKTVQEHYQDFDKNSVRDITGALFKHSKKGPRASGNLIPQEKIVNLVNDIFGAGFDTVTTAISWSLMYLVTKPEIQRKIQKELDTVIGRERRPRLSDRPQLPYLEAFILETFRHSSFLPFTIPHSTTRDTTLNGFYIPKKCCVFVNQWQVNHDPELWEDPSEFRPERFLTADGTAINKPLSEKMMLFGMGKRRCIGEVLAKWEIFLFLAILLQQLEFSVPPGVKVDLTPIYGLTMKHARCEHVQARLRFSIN
The data set is described as follows: Inhibition of CYP1A2 (unknown origin) at 5 uM relative to control. It counts as ADME.

In the next data set the target is CYP2D6 (Homo sapiens, UniProt P10635). The experiment in a line: Inhibition of CYP2D6 (unknown origin) at 5 uM relative to control. Format: ADME.
The nature of data set [17]: Drug metabolism assessed as N-oxidation by metabolic soft spot analysis. Format: physicochemical.
Another data set concerns the target CYP3A4 (Homo sapiens, UniProt P08684). The data set is described as follows: Inhibition of CYP3A4 (unknown origin) at 5 uM relative to control. It counts as ADME.
Data set [18] can be described thus: Elimination half life in Wistar rat at 3 mg/kg, iv by LC-Ms/MS analysis. It counts as ADME, organism-based. The note with it: in vivo, read-out: beta t1/2 (converted). An outline of the steps:
as §3

A short description of data set [19]: AUC (0 to t) in Wistar rat at 3 mg/kg, iv by LC-Ms/MS analysis. Format: ADME, organism-based. The conditions noted are these: in vivo. The method in brief:
as §3

The next data set concerns the target Adenosine receptor A2a (Homo sapiens, UniProt P29274). The experiment in a line: Displacement of [3H]ZM241385 from human adenosine A2A receptor expressed in HEK293 cell membranes at 1 uM after 90 mins relative to control. An outline of the steps: as §2
The test system of data set [20] is Liver. The data set is described as follows: Metabolic stability in rat liver microsomes assessed as metabolic rate measured after 30 mins in presence of NADPH. It counts as ADME, microsome. The note with it: 0.5 h.
The next data set concerns the target CYP2C9 (Homo sapiens, UniProt P11712). The experiment in a line: Inhibition of CYP2C9 (unknown origin) at 5 uM relative to control. It counts as ADME.
Data set [21] can be described thus: Volume of distribution at steady state in Wistar rat at 3 mg/kg, iv by LC-Ms/MS analysis. It counts as ADME, organism-based. The note with it: in vivo, read-out: Vdss. The method in brief: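 Male Wistar rats (230 ± 15 g), fasted overnight with water available. IV dosing at 3 mg/kg by tail vein as solution (0.6 mg/mL, 5 mL/kg). PO dosing at 5 mg/kg by oral gavage. Serial blood sampling into K2EDTA from 0.008 (IV only) to 24 h. Plasma precipitated with acetonitrile containing internal standard and analysed by LC/MS/MS. Non-compartmental parameters calculated per animal; values are means of n = 4.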

Values after ≈ are worked out from the molar mass of the structure shown. Active and inactive are the calls of the source. No cut-off for these calls is given here.

Sequence of CYP2D6 (P10635 whole entry): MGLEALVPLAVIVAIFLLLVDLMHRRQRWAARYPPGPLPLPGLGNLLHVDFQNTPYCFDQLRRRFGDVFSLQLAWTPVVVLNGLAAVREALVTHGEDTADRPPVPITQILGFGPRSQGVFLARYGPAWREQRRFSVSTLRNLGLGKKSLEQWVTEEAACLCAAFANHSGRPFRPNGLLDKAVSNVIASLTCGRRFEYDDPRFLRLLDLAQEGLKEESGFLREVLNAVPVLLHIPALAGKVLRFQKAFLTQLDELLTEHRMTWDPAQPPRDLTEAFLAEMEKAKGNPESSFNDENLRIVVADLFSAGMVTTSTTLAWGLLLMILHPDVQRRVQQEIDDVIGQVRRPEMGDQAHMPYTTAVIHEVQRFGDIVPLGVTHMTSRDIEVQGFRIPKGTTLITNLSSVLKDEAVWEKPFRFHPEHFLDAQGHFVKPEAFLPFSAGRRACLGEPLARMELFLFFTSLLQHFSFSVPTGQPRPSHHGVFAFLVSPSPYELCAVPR
Sequence of Adenosine receptor A2a (P29274 whole entry): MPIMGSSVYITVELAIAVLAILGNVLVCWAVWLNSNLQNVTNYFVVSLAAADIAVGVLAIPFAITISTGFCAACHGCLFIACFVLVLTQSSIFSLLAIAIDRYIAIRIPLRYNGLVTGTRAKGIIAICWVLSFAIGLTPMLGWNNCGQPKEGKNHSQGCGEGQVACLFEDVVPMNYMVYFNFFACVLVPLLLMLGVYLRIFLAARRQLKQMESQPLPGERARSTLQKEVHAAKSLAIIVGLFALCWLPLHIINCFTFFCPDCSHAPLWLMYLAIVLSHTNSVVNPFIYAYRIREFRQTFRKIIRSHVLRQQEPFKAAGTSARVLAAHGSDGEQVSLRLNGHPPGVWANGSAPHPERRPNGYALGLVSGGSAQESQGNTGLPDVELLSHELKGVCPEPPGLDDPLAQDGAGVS
Sequence of CYP3A4 (P08684 whole entry): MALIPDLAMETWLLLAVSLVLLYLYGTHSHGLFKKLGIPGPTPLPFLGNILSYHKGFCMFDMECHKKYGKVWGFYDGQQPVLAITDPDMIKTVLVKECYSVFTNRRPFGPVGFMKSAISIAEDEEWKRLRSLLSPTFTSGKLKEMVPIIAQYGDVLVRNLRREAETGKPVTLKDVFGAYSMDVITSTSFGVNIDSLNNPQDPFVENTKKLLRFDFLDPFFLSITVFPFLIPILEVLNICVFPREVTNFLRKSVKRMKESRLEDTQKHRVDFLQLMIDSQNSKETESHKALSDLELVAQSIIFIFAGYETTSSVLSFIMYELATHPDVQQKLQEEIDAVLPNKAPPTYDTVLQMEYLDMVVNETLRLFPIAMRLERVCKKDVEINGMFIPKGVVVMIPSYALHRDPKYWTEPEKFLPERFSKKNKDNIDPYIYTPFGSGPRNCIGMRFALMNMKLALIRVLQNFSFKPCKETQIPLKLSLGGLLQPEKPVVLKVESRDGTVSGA
Sequence of CYP2C9 (P11712 whole entry): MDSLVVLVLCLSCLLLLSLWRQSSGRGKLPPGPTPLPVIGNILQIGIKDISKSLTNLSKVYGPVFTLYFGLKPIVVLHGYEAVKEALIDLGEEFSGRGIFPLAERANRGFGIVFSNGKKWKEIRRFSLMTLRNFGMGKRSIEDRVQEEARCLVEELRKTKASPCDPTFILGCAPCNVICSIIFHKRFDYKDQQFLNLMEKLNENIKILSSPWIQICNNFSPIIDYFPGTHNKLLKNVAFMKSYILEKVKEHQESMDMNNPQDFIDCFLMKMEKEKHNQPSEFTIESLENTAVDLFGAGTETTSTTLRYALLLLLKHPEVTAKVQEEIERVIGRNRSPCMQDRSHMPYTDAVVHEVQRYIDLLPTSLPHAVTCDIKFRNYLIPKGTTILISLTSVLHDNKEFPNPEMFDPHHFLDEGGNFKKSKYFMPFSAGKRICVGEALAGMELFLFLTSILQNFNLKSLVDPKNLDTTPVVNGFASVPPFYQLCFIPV
Sequence of CYP2C19 (P33261 whole entry): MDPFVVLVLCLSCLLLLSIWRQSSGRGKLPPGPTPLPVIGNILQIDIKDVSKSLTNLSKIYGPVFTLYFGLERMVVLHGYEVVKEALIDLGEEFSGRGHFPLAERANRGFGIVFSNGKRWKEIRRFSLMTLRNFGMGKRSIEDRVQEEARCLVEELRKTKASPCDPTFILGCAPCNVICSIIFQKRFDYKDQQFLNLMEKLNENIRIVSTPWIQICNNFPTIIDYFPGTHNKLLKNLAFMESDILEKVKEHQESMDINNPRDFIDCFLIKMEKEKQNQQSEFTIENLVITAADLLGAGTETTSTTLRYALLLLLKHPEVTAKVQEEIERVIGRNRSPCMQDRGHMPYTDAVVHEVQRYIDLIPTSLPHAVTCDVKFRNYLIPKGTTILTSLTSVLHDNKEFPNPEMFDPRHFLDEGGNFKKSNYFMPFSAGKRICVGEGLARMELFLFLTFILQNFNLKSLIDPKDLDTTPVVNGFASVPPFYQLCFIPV

Regarding `CCCn1c(=O)c2nc(C34CC5CC(CC3C5)C4)[nH]c2n(CCC)c1=O`, the result in the data set on Rattus norvegicus [1] and in the data set with Rattus norvegicus [2] was Active.
Turning to `CCCn1c(OC2CCC(O)C2)nc2nc(C3CCCC3)[nH]c2c1=O` (configuration not stated), the inhibition was 35 to 41% in data set [3], 37% in data set [12], 6% in data set [15] and 0% on Adenosine receptor A2a. Further, the Drug metabolism result in data set [4] is “Metabolite_Detected”; in the data set with Liver [13], 0.12 nmol/min/mg; in data set [17] it was “Metabolite_Detected”; in the data set on Liver [20], 0.1 nmol/min/mg. Besides, the results for the solubility thermodynamic in data set [5], in [6] and in data set [14] were 276 µM (≈ 95.6 µg/mL), 2590 µM (≈ 897 µg/mL) and 182 µM (≈ 63.1 µg/mL), respectively. Moreover, the clearance in data set [7] amounted to 48 mL/min/kg. Besides, the Ki was 57 nM at Adenosine receptor A1 [8] and 9.6 nM at Adenosine receptor A1 [16]. In addition, the fraction unbound at 5 µM in data set [9] is 0.2. In addition, the results for the remaining at 0.5 h in [10] and in data set [11] were 68% and 60%, respectively. Besides, the inhibition at 5 µM is 3% against CYP2C19; 5% against CYP1A2; 0% at CYP2D6; 0% against CYP3A4; 4% against CYP2C9. Besides, the half-life in [18] was 18 min. Besides, the AUC(0-t) in [19] amounted to 3 µM·h. In addition, in [21], the Vd turned out to be 0.8 L/kg.

The values are drawn from ChEMBL document CHEMBL3992564, “Design and synthesis of novel, potent and selective hypoxanthine analogs as adenosine A1 receptor antagonists and their biological evaluation” (Bioorg Med Chem, 2017).
